In ChEMBL document CHEMBL1135842, “Synthesis and biological activity of polygalloyl-dendrimers as stable tannic acid mimics” (Bioorg Med Chem Lett, 2002):

Columns and labels:
[1] = Effective dose required for antioxidant activity was measured as dose giving 50% decolorization of 2,2-diphenyl-1-picryl-hydrazyl (DPPH); assay type: functional
In short: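 DPPH radical scavenging: compounds serially diluted ([…]), incubated with […] in 75% ethanol for 15 min at room temperature; absorbance read at 550 nm. ED50 (dose giving 50% decolorization) obtained by linear regression of absorbance curves; means of five experiments, SEM reported.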

[2] = The degree of collagen cross-linking by hydrothermal shrinkage temperature was determined; assay type: functional
In short: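 Purified skin collagen matrices incubated 48 h at room temperature with samples at 4 mM in 85% glycerol; hydrothermal shrinkage onset temperature (Ts) recorded, with untreated matrix as reference. Means of five experiments with SEM; significance versus tannic acid at p<0.05.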

| Compound | ED50 [1] | Ts [2] |
| --- | --- | --- |
| O=C(O)c1cc(O)c(O)c(O)c1 | 14.3 µM | 57.5 °C |
| O=C(O)c1cc(OCCNC(=O)c2cc(OCCNC(=O)c3cc(O)c(O)c(O)c3)cc(OCCNC(=O)c3cc(O)c(O)c(O)c3)c2)cc(OCCNC(=O)c2cc(OCCNC(=O)c3cc(O)c(O)c(O)c3)cc(OCCNC(=O)c3cc(O)c(O)c(O)c3)c2)c1 | 7.4 µM | 57.9 °C |
| O=C(O)c1cc(OCCNC(=O)c2cc(O)c(O)c(O)c2)cc(OCCNC(=O)c2cc(O)c(O)c(O)c2)c1 | 13.7 µM | 58.4 °C |
| O=C(O)c1cc(OCCNC(=O)c2cc(OCCNC(=O)c3cc(OCCNC(=O)c4cc(O)c(O)c(O)c4)cc(OCCNC(=O)c4cc(O)c(O)c(O)c4)c3)cc(OCCNC(=O)c3cc(OCCNC(=O)c4cc(O)c(O)c(O)c4)cc(OCCNC(=O)c4cc(O)c(O)c(O)c4)c3)c2)cc(OCCNC(=O)c2cc(OCCNC(=O)c3cc(OCCNC(=O)c4cc(O)c(O)c(O)c4)cc(OCCNC(=O)c4cc(O)c(O)c(O)c4)c3)cc(OCCNC(=O)c3cc(OCCNC(=O)c4cc(O)c(O)c(O)c4)cc(OCCNC(=O)c4cc(O)c(O)c(O)c4)c3)c2)c1 | 4.7 µM | 57 °C |
| O=C(OC[C@H]1O[C@@H](OC(=O)c2cc(O)c(O)c(OC(=O)c3cc(O)c(O)c(O)c3)c2)[C@H](OC(=O)c2cc(O)c(O)c(OC(=O)c3cc(O)c(O)c(O)c3)c2)[C@@H](OC(=O)c2cc(O)c(O)c(OC(=O)c3cc(O)c(O)c(O)c3)c2)[C@@H]1OC(=O)c1cc(O)c(O)c(OC(=O)c2cc(O)c(O)c(O)c2)c1)c1cc(O)c(O)c(OC(=O)c2cc(O)c(O)c(O)c2)c1 | 2.9 µM | 59.5 °C |
